pIC50: −log10 of the molar value.
What was measured:
Plasmodium falciparum = assay: Antimalarial activity against chloroquine-resistant Plasmodium falciparum Dd2 assessed as parasite growth inhibition after 72 hrs by SYBR Green 1 assay; format: functional; settings: Dd2, 72 h
How it was run: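 Viability was read by SYBR Green I DNA quantitation and normalized to DMSO-treated untreated controls. IC50 came from nonlinear regression, averaging at least three independent experiments run in triplicate, with standard deviations.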

[1] = Selectivity index, ratio of IC50 for human WI38 cells to IC50 for chloroquine-resistant Plasmodium falciparum Dd2; format: toxicity; settings: read-out: Ratio IC50
WI-38 = assay: Cytotoxicity against human WI38 cells after 24 hrs by resazurin assay; settings: WI-38, 24 h

Row | SMILES | pIC50 (Plasmodium falciparum) | selectivity ratio [1] | pIC50 (WI-38)
1 | COC(=O)/C(C)=C1\C(=O)[C@H](O)[C@]2(C)C3=C(C[C@@H]4[C@]5(OC(=O)C6=C5C[C@H]5[C@](O)(COC(=O)/C(C)=C/COC(=O)[C@@H](O)CC(=O)OC6)[C@H]6C[C@H]6[C@]45C)[C@H]31)[C@H]1C[C@H]12 | 7.89 | 134 | 5.76
2 | COC(=O)/C(C)=C1\C(=O)[C@H](O)[C@]2(C)C3=C(C[C@@H]4[C@]5(OC(=O)C(CO)=C5C[C@H]5[C@](O)(COC(=O)/C(C)=C/CO)[C@H]6C[C@H]6[C@]45C)[C@H]31)[C@H]1C[C@H]12 [SARCANDROLIDE B] | 6.58 | – | –
3 | COC(=O)/C(C)=C1\C(=O)[C@H](O)[C@]2(C)C3=C(C[C@@H]4[C@]5(OC(=O)C(C)=C5C[C@H]5[C@H](COC(C)=O)[C@H]6C[C@H]6[C@]45C)[C@H]31)[C@H]1C[C@H]12 | 5.74 | – | –
4 | CC1=C2C3=C4[C@](C)([C@@H]5C[C@@H]5[C@@]4(O)C[C@@H]4[C@]35OC(=O)C3=C5C[C@H]5[C@](O)(COC(=O)/C(C)=C/COC(=O)CCC(=O)OC3)[C@H]3C[C@H]3[C@]45C)[C@@H](O)[C@@]2(O)OC1=O [CHLORAMULTILIDE C] | < 4.60 | – | –
5 | C=C1[C@H]2C[C@H]2[C@@]2(C)[C@H]1[C@@H](OC(C)=O)C1=C(C)C(=O)O[C@@]13C1=C4[C@](C)([C@@H]5C[C@@H]5[C@@]4(O)C[C@H]32)[C@@H](O)C(=O)/C1=C(/C)C(=O)OC | < 4.60 | – | –
6 | C/C=C(\C)C(=O)OC[C@]1(O)[C@H]2C[C@H]2[C@]2(C)[C@@H]3CC4=C5[C@H](/C(=C(/C)C(=O)OC)C(=O)[C@H](O)[C@@]5(C)[C@@H]5C[C@H]45)[C@@]34OC(=O)C(COC(C)=O)=C4C[C@@H]12 | 7.89 | 12 | 6.80
7 | C=C1[C@H]2C[C@H]2[C@@]2(C)[C@H]1[C@@H](OC(C)=O)C1=C(C)C(=O)O[C@@]13C1=C4[C@@](C)(C(=O)[C@@]5(O)OC(=O)C(C)=C15)[C@@H]1C[C@@H]1[C@@]4(O)C[C@H]32 | < 4.60 | – | –
8 | C=C1C(=O)O[C@]23C4=C5C(=O)[C@H](O)[C@]6(C)C4=C(C[C@H]2[C@]2(C)C(C[C@]13[C@]5(C)C(=O)OC)[C@](O)(COC(=O)/C(C)=C/C)[C@H]1C[C@H]12)[C@H]1C[C@H]16 (some centres undefined) | 5.33 | – | –
9 | COC(=O)/C(C)=C1\C(=O)[C@H](O)[C@]2(C)C3=C(C[C@@H]4[C@]5(OC(=O)C(CO)=C5C[C@H]5[C@](O)(COC(=O)/C=C(\C)CO)[C@H]6C[C@H]6[C@]45C)[C@H]31)[C@H]1C[C@H]12 | 6.95 | – | –
10 | COC(=O)CCC(=O)OC/C(C)=C/C(=O)OC[C@]1(O)[C@H]2C[C@H]2[C@]2(C)[C@@H]3CC4=C5[C@H](/C(=C(\C)C(=O)OC)C(=O)[C@H](O)[C@@]5(C)[C@@H]5C[C@H]45)[C@@]34OC(=O)C(CO)=C4C[C@@H]12 | 7.72 | 163 | 5.51
11 | CC1=C2CC3=C(C)[C@H]4C[C@H]4[C@]3(C)C[C@@H]2OC1=O | < 4.60 | – | –
12 | CC1=C2C3=C4[C@](C)([C@@H]5C[C@@H]5[C@@]4(O)C[C@@H]4[C@]35OC(=O)C3=C5C[C@H]5[C@](O)(COC(=O)/C=C(\C)COC(=O)CCC(=O)OC3)[C@H]3C[C@H]3[C@]45C)[C@@H](O)[C@@]2(O)OC1=O | 5.15 | – | –
13 | COC(=O)/C(C)=C1\C(=O)[C@H](O)[C@]2(C)C3=C(C[C@@H]4[C@]5(OC(=O)C(CO)=C5C[C@H]5[C@H](CO)[C@H]6C[C@H]6[C@]45C)[C@H]31)[C@H]1C[C@H]12 | 4.94 | – | –
14 | COC(=O)/C(C)=C1\C(=O)[C@H](O)[C@]2(C)C3=C(C[C@@H]4[C@]5(OC(=O)C6=C5C[C@H]5[C@](O)(COC(=O)/C(C)=C/COC(=O)CCC(=O)OC6)[C@H]6C[C@H]6[C@]45C)[C@H]31)[C@H]1C[C@H]12 [SHIZUKAOL B] | 7.57 | 619 | 4.78
15 | CC1=C2[C@H]3[C@@H]4C(=C[C@@H]5[C@]36OC(=O)C(CO)=C6C[C@H]3[C@](O)(COC(=O)/C=C(\C)CO)[C@H]6C[C@H]6[C@]53C)[C@H]3C[C@H]3[C@]4(C)[C@@H](O)[C@@]2(O)OC1=O | 5.00 | – | –
16 | COC(=O)/C(C)=C1\C(=O)[C@H](O)[C@]2(C)C3=C(C[C@@H]4[C@]5(OC(=O)C(CO)=C5C[C@H]5[C@](O)(CO)[C@H]6C[C@H]6[C@]45C)[C@H]31)[C@H]1C[C@H]12 | 5.34 | – | –
17 | COC(=O)/C(C)=C1\C(=O)[C@H](O)[C@]2(C)C3=C1[C@]14OC(=O)C5=C1C[C@H]1[C@](O)(COC(=O)/C=C(\C)COC(=O)CCC(=O)OC5)[C@H]5C[C@H]5[C@]1(C)[C@@H]4C[C@]3(OO)[C@H]1C[C@H]12 | 6.32 | – | –
18 | C=C1[C@@H]2C[C@@H]2[C@]2(C)[C@@H]3CC4=C5[C@H](/C(=C(\C)C(=O)OC)C(=O)[C@H](O)[C@@]5(C)[C@@H]5C[C@H]45)[C@@]34OC(=O)C(C)=C4C[C@@H]12 | 5.82 | – | –

Row | SMILES | pIC50 (Plasmodium falciparum) | selectivity ratio [1] | pIC50 (WI-38)
19 | C/C=C(\C)C(=O)OC[C@]1(O)[C@H]2C[C@H]2[C@]2(C)[C@@H]3CC4=C5[C@H](/C(=C(\C)C(=O)OC)C(=O)[C@H](O)[C@@]5(C)[C@@H]5C[C@H]45)[C@@]34OC(=O)C(C)=C4C[C@@H]12 [SARCANDROLIDE A] | 6.49 | – | –
20 | COC(=O)CCC(=O)OCC1=C2C[C@H]3[C@](O)(COC(=O)/C=C(\C)CO)[C@H]4C[C@H]4[C@]3(C)[C@@H]3C[C@@]4(OO)C5=C(C6=C(C)C(=O)O[C@]6(O)[C@H](O)[C@@]5(C)[C@@H]5C[C@@H]54)[C@]23OC1=O | 7.03 | – | –
21 | COC(=O)/C(C)=C1\C(=O)[C@H](O)[C@]2(C)C3=C(C[C@@H]4[C@]5(OC(=O)C(CO)=C5C[C@H]5[C@](O)(COC(=O)C=C(C)C)[C@H]6C[C@H]6[C@]45C)[C@H]31)[C@H]1C[C@H]12 | 6.68 | – | –
22 | C[C@@H]1CC[C@H]2[C@@H](C)C(=O)O[C@@H]3O[C@@]4(C)CC[C@@H]1[C@]32OO4 [ARTEMISININ] | 8.40 | – | –
23 | COC(=O)/C(C)=C1\C(=O)[C@H](O)[C@]2(C)C3=C(C[C@@H]4[C@]5(OC(=O)C(CO)=C5C[C@H]5[C@H](COC(C)=O)[C@H]6C[C@H]6[C@]45C)[C@H]31)[C@H]1C[C@H]12 | 6.24 | – | –
24 | C[C@@]12C=C3OC(=O)C(CO)=C3C[C@H]1[C@@H](CO)[C@H]1C[C@H]12 | < 4.60 | – | –
25 | COC(=O)CCC(=O)OCC1=C2C[C@H]3[C@](O)(COC(=O)/C=C(\C)CO)[C@H]4C[C@H]4[C@]3(C)[C@@H]3C=C4C5=C(C6=C(C)C(=O)O[C@]6(O)[C@H](O)[C@@]5(C)[C@@H]5C[C@H]45)[C@]23OC1=O | 6.70 | – | –
26 | CC(=O)OC[C@H]1[C@H]2C[C@H]2[C@]2(C)C=C3OC(=O)C(CO)=C3C[C@@H]12 | < 4.60 | – | –
27 | COC(=O)/C(C)=C1\C(=O)[C@H](O)[C@]2(C)C3=C(C[C@@H]4[C@]5(OC(=O)C(COC(C)=O)=C5C[C@H]5[C@](O)(COC(=O)C=C(C)C)[C@H]6C[C@H]6[C@]45C)[C@H]31)[C@H]1C[C@H]12 | 6.07 | – | –
28 | CO[C@]12OC(=O)C(C)=C1C1=C3[C@](C)([C@@H]4C[C@@H]4[C@@]3(O)C[C@@H]3[C@]14OC(=O)C1=C4C[C@H]4[C@](O)(COC(=O)/C(C)=C/COC(=O)CCC(=O)OC1)[C@H]1C[C@H]1[C@]34C)[C@H]2O | < 4.60 | – | –
29 | C/C=C(\C)C(=O)OC[C@]1(O)[C@H]2C[C@H]2[C@]2(C)[C@@H]3C[C@@]4(O)C5=C(/C(=C(\C)C(=O)OC)C(=O)[C@H](O)[C@@]5(C)[C@@H]5C[C@@H]54)[C@@]34OC(=O)C(COC(C)=O)=C4C[C@@H]12 [SARCANDROLIDE E] | < 4.60 | – | –
30 | COC(=O)CCC(=O)OCC1=C2C[C@H]3[C@](O)(COC(=O)/C=C(\C)CO)[C@H]4C[C@H]4[C@]3(C)[C@@H]3C[C@@]4(OO)C5=C(/C(=C(\C)C(=O)OC)C(=O)[C@H](O)[C@@]5(C)[C@@H]5C[C@@H]54)[C@]23OC1=O | 7.37 | – | < 4.00
31 | C=C1[C@H]2C[C@H]2[C@@]2(C)[C@H]1[C@@H](OC(C)=O)C1=C(C)C(=O)O[C@@]13C1=C4[C@](O)(C[C@H]32)[C@H]2C[C@H]2[C@]4(C)CC(=O)/C1=C(/C)C(=O)OC | < 4.60 | – | –
32 | COC(=O)/C(C)=C1\C(=O)[C@H](O)[C@]2(C)C3=C1[C@]14OC(=O)C(C)=C1C[C@H]1[C@](O)(CO)[C@H]5C[C@H]5[C@]1(C)[C@@H]4C[C@]3(OO)[C@H]1C[C@H]12 | 5.28 | – | –
33 | C/C=C(\C)C(=O)OC[C@]1(O)[C@H]2C[C@H]2[C@]2(C)[C@@H]3C[C@@]4(O)C5=C(C6=C(C)C(=O)O[C@]6(O)[C@H](O)[C@@]5(C)[C@@H]5C[C@@H]54)[C@@]34OC(=O)C(COC(C)=O)=C4C[C@@H]12 [SARCANDROLIDE D] | < 4.60 | – | –
34 | COC(=O)/C(C)=C1\C(=O)[C@H](O)[C@]2(C)C3=C1[C@]14OC(=O)C5=C1C[C@H]1[C@](O)(COC(=O)/C(C)=C/COC(=O)CCC(=O)OC5)[C@H]5C[C@H]5[C@]1(C)[C@@H]4C[C@]3(O)[C@H]1C[C@H]12 | < 4.60 | – | –
35 | C/C=C(\C)C(=O)OC[C@]1(O)[C@H]2C[C@H]2[C@]2(C)[C@@H]3C[C@@]4(O)C5=C(C6=C(C)C(=O)O[C@]6(O)[C@H](O)[C@@]5(C)[C@@H]5C[C@@H]54)[C@@]34OC(=O)C(CO)=C4C[C@@H]12 [CHLORAMULTILIDE D] | < 4.60 | – | –
